ChEMBL document CHEMBL1255328, “Transcriptional and translational control of the mlr operon, which confers resistance to seven classes of protein synthesis inhibitors” (2008)
Values after ≈ are worked out from the molar mass of the structure shown.

How the values were obtained:
Staphylococcus aureus [1] = test: Antimicrobial activity against methicillin-resistant Staphylococcus aureus CM05 by broth microdilution method; assay type: functional
How it was run: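 Clinical MRSA strain CM05. MICs determined by broth microdilution following accepted recommendations.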

Staphylococcus aureus [2] = test: Antimicrobial activity against erm(B) and cfr-deficient Staphylococcus aureus RN4220 harboring plasmid LI50 by broth microdilution method
Staphylococcus aureus [3] = test: Antimicrobial activity against Staphylococcus aureus RN4220 harboring erm(B) and cfr gene by broth microdilution method
Staphylococcus aureus [4] = test: Antimicrobial activity against erm(B)-deficient Staphylococcus aureus RN4220 harboring cfr gene by broth microdilution method; assay type: functional
How it was run: (§1)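 S. aureus RN4220 carrying the relevant shuttle plasmid, introduced by electroporation and selected on LB agar with 10 µg/ml chloramphenicol. MICs by broth microdilution per accepted recommendations. Disk diffusion: ca. 10^7 cells in 4 ml 0.6% soft agar over 1.5% LB agar with 10 µg/ml chloramphenicol. Paper disks (5 mm) held 20 µg erythromycin or 30 µg florfenicol. Plates incubated overnight at 37°C and photographed.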

Staphylococcus aureus [5] = test: Antimicrobial activity against Staphylococcus aureus RN4220 harboring plasmid MS2 by broth microdilution method; assay type: functional; how it was run: as §1
Staphylococcus aureus [6] = test: Antimicrobial activity against Staphylococcus aureus RN4220 harboring plasmid LI50 by broth microdilution method; assay type: functional; how it was run: as §1
Staphylococcus aureus [7] = test: Antimicrobial activity against cfr-deficient Staphylococcus aureus RN4220 harboring erm(B) gene by broth microdilution method; assay type: functional; how it was run: as §1
Staphylococcus aureus [8] = test: Antimicrobial activity against methicillin-resistant Staphylococcus aureus RN4220 harboring erm(B) and cfr gene assessed as modification of A2503 site in 23S rRNA; assay type: functional
Staphylococcus aureus [9] = test: Antimicrobial activity against methicillin-resistant Staphylococcus aureus RN4220 harboring erm(B) and cfr gene assessed as modification of A2058 site in 23S rRNA; assay type: functional
Staphylococcus aureus [10] = test: Antimicrobial activity against methicillin-resistant Staphylococcus aureus CM05 assessed as modification of A2058 site in 23S rRNA; assay type: functional
Staphylococcus aureus [11] = test: Antimicrobial activity against Staphylococcus aureus RN4220 harboring erm(B) promoter-deficient plasmid MS2 by broth microdilution method
Staphylococcus aureus [12] = test: Antimicrobial activity against Staphylococcus aureus RN4220 harboring cfr gene with mutagenized second codon CAG; assay type: functional; how it was run: as §1
Staphylococcus aureus [13] = test: Antimicrobial activity against methicillin-resistant Staphylococcus aureus CM05 assessed as modification of A2503 site in 23S rRNA; assay type: functional
Staphylococcus aureus [14] = test: Antimicrobial activity against Staphylococcus aureus RN4220 harboring cfr gene with mutagenized first codon CAG; assay type: functional; how it was run: as §1

Row | Molecule | MIC (Staphylococcus aureus [1]) [µg/mL] | MIC (Staphylococcus aureus [2]) [µg/mL] | MIC (Staphylococcus aureus [3]) [µg/mL] | MIC (Staphylococcus aureus [4]) [µg/mL] | MIC (Staphylococcus aureus [5]) [µg/mL] | MIC (Staphylococcus aureus [6]) [µg/mL] | MIC (Staphylococcus aureus [7]) [µg/mL] | Activity (Staphylococcus aureus [8]) [%] | Activity (Staphylococcus aureus [9]) [%] | Activity (Staphylococcus aureus [10]) [%] | MIC (Staphylococcus aureus [11]) [µg/mL] | MIC (Staphylococcus aureus [12]) [µg/mL] | Activity (Staphylococcus aureus [13]) [%] | MIC (Staphylococcus aureus [14]) [µg/mL]
1 | O=C(N[C@H](CO)[C@H](O)c1ccc([N+](=O)[O-])cc1)C(Cl)Cl [CHLORAMPHENICOL] | 64 (≈ 198 µM) | – | – | – | – | – | – | – | – | – | – | – | – | –
2 | CCC[C@@H]1C[C@@H](C(=O)N[C@@H]([C@H]2O[C@H](SC)[C@H](O)[C@@H](O)[C@H]2O)[C@H](C)Cl)N(C)C1 [CLINDAMYCIN] | > 1020 | < 1 | > 1020 | 1020 (≈ 2410 µM) | > 1020 | < 1 | > 1020 | – | – | – | – | – | – | –
3 | CC[C@H]1OC(=O)[C@H](C)[C@@H](O[C@H]2C[C@@](C)(OC)[C@@H](O)[C@H](C)O2)[C@H](C)[C@@H](O[C@@H]2O[C@H](C)C[C@H](N(C)C)[C@H]2O)[C@](C)(O)C[C@@H](C)C(=O)[C@H](C)[C@@H](O)[C@]1(C)O [ERYTHROMYCIN] | > 1020 | 0.5 (≈ 0.681 µM) | > 1020 | – | > 1020 | 0.5 (≈ 0.681 µM) | – | 11 | 23 | 35 | 0.5 (≈ 0.681 µM) | > 1020 | 27 | > 1020
4 | CS(=O)(=O)c1ccc([C@@H](O)[C@@H](CF)NC(=O)C(Cl)Cl)cc1 [FLORFENICOL] | – | 4 (≈ 11.2 µM) | 128 (≈ 357 µM) | – | 128 (≈ 357 µM) | 4 (≈ 11.2 µM) | – | 16 | 20 | 32 | 4 (≈ 11.2 µM) | 4 (≈ 11.2 µM) | 20 | 128 (≈ 357 µM)
5 | CO[C@@H]1[C@@H](O[C@@H]2O[C@H](C)[C@@H](O[C@H]3C[C@@](C)(O)[C@@H](OC(=O)CC(C)C)[C@H](C)O3)[C@H](N(C)C)[C@H]2O)[C@@H](CC=O)C[C@@H](C)[C@@H](O)/C=C/C=C/C[C@@H](C)OC(=O)C[C@H]1OC(C)=O [JOSAMYCIN] | – | 1 (≈ 1.21 µM) | > 2000 | 64 (≈ 77.3 µM) | – | – | > 2000 | – | – | – | – | – | – | –
6 | CC(=O)NC[C@H]1CN(c2ccc(N3CCOCC3)c(F)c2)C(=O)O1 [LINEZOLID] | 8 (≈ 23.7 µM) | – | – | – | – | – | – | – | – | – | – | – | – | –
7 | C=C[C@]1(C)C[C@@H](OC(=O)CSCCN(CC)CC)[C@]2(C)[C@H](C)CC[C@]3(CCC(=O)[C@H]32)[C@@H](C)[C@@H]1O [TIAMULIN] | 512 (≈ 1040 µM) | – | – | – | 128 (≈ 259 µM) | 1 (≈ 2.03 µM) | – | – | – | – | – | – | – | –
8 | CC[C@H]1OC(=O)C[C@@H](O)[C@H](C)[C@@H](O[C@@H]2O[C@H](C)[C@@H](O[C@H]3C[C@@](C)(O)[C@@H](O)[C@H](C)O3)[C@H](N(C)C)[C@H]2O)[C@@H](CC=O)C[C@@H](C)C(=O)/C=C/C(C)=C/[C@@H]1CO[C@@H]1O[C@H](C)[C@@H](O)[C@@H](OC)[C@H]1OC [TYLOSIN] | – | 1 (≈ 1.09 µM) | 6000 (≈ 6550 µM) | 2 (≈ 2.18 µM) | > 1020 | 2 (≈ 2.18 µM) | 2000 (≈ 2180 µM) | – | – | – | – | – | – | –
9 | SPIRAMYCIN | – | – | – | 128 | – | – | > 4000 | – | – | – | – | – | – | –
